Experimental data published in ChEMBL document CHEMBL2086367, “Novel oxysterols activate the Hedgehog pathway and induce osteogenesis” (Bioorg Med Chem Lett, 2012).
Activity calls are given as the source filed them. The rule behind the calls is not given here.

Experiments:
Sonic hedgehog protein = Sonic hedgehog protein (Mus musculus, UniProt Q62226); test: Activation of SHh in mouse Light2 cells assessed as induction of Gli-mediated luciferase activity after 24 hrs by reporter gene assay; type: cell-based
Procedure, shortened: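 SHHLight2 cells (8×Gli response elements driving firefly luciferase; constitutive Renilla) seeded at 10,000 cells/well in DMEM/10% FCS. After 24 h, compound added in DMEM/0.5% FCS, triplicate wells. Firefly and Renilla luciferase read 24 h later; firefly divided by Renilla per well, expressed relative to DMSO-treated cells.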

C3H 10T1/2 = test: Osteogenetic activity in mouse C3H10T1/2 cells assessed as increase in osteocalcin expression at 3.3 uM after 10 days by RT-PCR analysis relative to control; type: functional
[1] = Metabolic stability in human liver microsomes assessed as compound remaining after 1 hr; type: ADME, Microsome; conditions: read-out: Stability
[2] = Half life in human liver microsomes incubated up to 60 mins; type: ADME, Microsome
Procedure, shortened: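 Pooled human liver microsomes with NADPH; sampling at 0, 15, 30, 45 and 60 min to derive intrinsic clearance half-life.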

[3] = Half life in human liver microsomes incubated up to 120 mins at pH 7.4; type: ADME, Microsome
Rattus norvegicus [4] = test: Osteogenetic activity in Sprague-Dawley rat assessed as increase in bone volume in callus at 4 mg/kg measured after 8 weeks by MicroCT analysis; type: functional, organism-based; set-up: dose 4 mg/kg
Procedure, shortened: (§1)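 Sprague Dawley rats; compound in DMSO at 50 mg/mL, 40 µL loaded onto collagen sponge, held 1–2 h at room temperature, implanted bilaterally between L4 and L5 after decorticating transverse processes; 4 mg/kg. After 8 weeks, segment stability scored by manual palpation (n = 10/group, Kruskal-Wallis); formalin-fixed tissue scanned by microCT at 18 µm resolution for callus bone volume.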

Rattus norvegicus [5] = test: Osteogenetic activity in Sprague-Dawley rat assessed as increase in mechanical stability of the vertebral segments at 4 mg/kg measured after 8 weeks by manual palpation; type: functional, organism-based; set-up: dose 4 mg/kg; procedure, shortened: as §1

Chain of Sonic hedgehog protein (Q62226 25-198 limits assumed): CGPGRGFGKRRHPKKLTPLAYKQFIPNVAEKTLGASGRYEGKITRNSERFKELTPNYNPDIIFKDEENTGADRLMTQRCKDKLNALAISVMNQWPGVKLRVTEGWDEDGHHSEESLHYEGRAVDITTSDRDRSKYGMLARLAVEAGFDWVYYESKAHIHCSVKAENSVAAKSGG

| SMILES | EC50 (Sonic hedgehog protein) [nM] | fold change (FC) (C3H 10T1/2) | remaining at 1 h [1] [%] | other results |
| --- | --- | --- | --- | --- |
| CC(C)CCC[C@@](C)(O)[C@H]1CC[C@H]2[C@@H]3C[C@H](O)[C@H]4C[C@@H](O)CC[C@]4(C)[C@H]3CC[C@@]21C | > 10000 | – | – | – |
| COCCCC[C@](C)(O)[C@H]1CC[C@H]2[C@@H]3C[C@H](O)[C@H]4C[C@@H](O)CC[C@]4(C)[C@H]3CC[C@@]21C | 3100 | 3 | 35 | – |
| [2H][C@H](CC(C)C)[C@@H]([2H])[C@](C)(O)[C@H]1CC[C@H]2[C@@H]3C[C@H](O)[C@H]4C[C@@H](O)CC[C@]4(C)[C@H]3CC[C@]12C | 1100 | – | – | half-life [2]: 5 min |
| CCCCCC[C@@](O)(CC)[C@H]1CC[C@H]2[C@@H]3C[C@H](O)[C@H]4C[C@@H](O)CC[C@]4(C)[C@H]3CC[C@]12C | 2900 | – | 9 | – |
| C[C@]12CC[C@H](O)C[C@@H]1[C@@H](O)C[C@@H]1[C@@H]2CC[C@@]2(C)[C@H]1CC[C@@H]2[C@@](C)(O)CCCc1ccccc1 | 2500 | 2 | 1 | – |
| [2H]C([2H])(CC(C)C)C([2H])([2H])[C@](C)(O)[C@H]1CC[C@H]2[C@@H]3C[C@H](O)[C@H]4C[C@@H](O)CC[C@]4(C)[C@H]3CC[C@@]21C | 800 | 17 | 100 | half-life [3]: > 120 min |
| CC(C)CCC[C@](C)(O)[C@H]1CC[C@H]2[C@@H]3C[C@H](O)[C@H]4C[C@@H](O)CC[C@]4(C)[C@H]3CC[C@@]21C | 800 | 15 | 3 | Activity (Rattus norvegicus [4]): Active; Activity (Rattus norvegicus [4]; tested as the 2H-labelled form): Active; half-life [2]: 4 min; Activity (Rattus norvegicus [5]): inactive; Activity (Rattus norvegicus [5]; tested as the 2H-labelled form): inactive |
| C[C@]12CC[C@H](O)C[C@@H]1[C@@H](O)C[C@@H]1[C@@H]2CC[C@@]2(C)[C@H]1CC[C@@H]2[C@@](C)(O)CCCc1ccncc1 | > 5000 | 2 | – | – |
| [2H][C@@H](CC(C)C)[C@H]([2H])[C@](C)(O)[C@H]1CC[C@H]2[C@@H]3C[C@H](O)[C@H]4C[C@@H](O)CC[C@]4(C)[C@H]3CC[C@]12C | 1000 | – | – | half-life [3]: > 120 min |
| [2H]C([2H])(CCCC)C([2H])([2H])[C@](C)(O)[C@H]1CC[C@H]2[C@@H]3C[C@H](O)[C@H]4C[C@@H](O)CC[C@]4(C)[C@H]3CC[C@@]21C | 300 | 35 | 100 | – |
| CCCCCCC[C@](C)(O)[C@H]1CC[C@H]2[C@@H]3C[C@H](O)[C@H]4C[C@@H](O)CC[C@]4(C)[C@H]3CC[C@@]21C | 500 | 17 | – | – |
| CCCCC[C@](C)(O)[C@H]1CC[C@H]2[C@@H]3C[C@H](O)[C@H]4C[C@@H](O)CC[C@]4(C)[C@H]3CC[C@@]21C | 6600 | 4 | – | – |
| CCCCCC[C@@](O)(c1ccccc1)[C@H]1CC[C@H]2[C@@H]3C[C@H](O)[C@H]4C[C@@H](O)CC[C@]4(C)[C@H]3CC[C@@]21C | > 10000 | – | 69 | – |
| C[C@]12CC[C@H](O)C[C@@H]1[C@@H](O)C[C@@H]1[C@@H]2CC[C@@]2(C)[C@H]1CC[C@@H]2[C@@](C)(O)CCCc1cccnc1 | 1200 | – | – | – |
| CCCCCC[C@](C)(O)[C@H]1CC[C@H]2[C@@H]3C[C@H](O)[C@H]4C[C@@H](O)CC[C@]4(C)[C@H]3CC[C@@]21C | 400 | 36 | 2 | Activity (Rattus norvegicus [4]): Active; Activity (Rattus norvegicus [5]): inactive |
